Here are results for 17 molecules from ChEMBL document CHEMBL1133896, “Structure-activity study and analgesic efficacy of amino acid derivatives as N-type calcium channel blockers” (Bioorg Med Chem Lett, 2001).

Each structure is given as a SMILES string.

The target in assay [1] is T1, Voltage-dependent N-type calcium channel subunit alpha-1B (Homo sapiens, UniProt Q00975). Kind of assay: In vitro inhibition against N-type calcium influx in IMR-32 cells. Type of assay: functional, cell-based.
Target sequence in this assay (Q00975 whole entry): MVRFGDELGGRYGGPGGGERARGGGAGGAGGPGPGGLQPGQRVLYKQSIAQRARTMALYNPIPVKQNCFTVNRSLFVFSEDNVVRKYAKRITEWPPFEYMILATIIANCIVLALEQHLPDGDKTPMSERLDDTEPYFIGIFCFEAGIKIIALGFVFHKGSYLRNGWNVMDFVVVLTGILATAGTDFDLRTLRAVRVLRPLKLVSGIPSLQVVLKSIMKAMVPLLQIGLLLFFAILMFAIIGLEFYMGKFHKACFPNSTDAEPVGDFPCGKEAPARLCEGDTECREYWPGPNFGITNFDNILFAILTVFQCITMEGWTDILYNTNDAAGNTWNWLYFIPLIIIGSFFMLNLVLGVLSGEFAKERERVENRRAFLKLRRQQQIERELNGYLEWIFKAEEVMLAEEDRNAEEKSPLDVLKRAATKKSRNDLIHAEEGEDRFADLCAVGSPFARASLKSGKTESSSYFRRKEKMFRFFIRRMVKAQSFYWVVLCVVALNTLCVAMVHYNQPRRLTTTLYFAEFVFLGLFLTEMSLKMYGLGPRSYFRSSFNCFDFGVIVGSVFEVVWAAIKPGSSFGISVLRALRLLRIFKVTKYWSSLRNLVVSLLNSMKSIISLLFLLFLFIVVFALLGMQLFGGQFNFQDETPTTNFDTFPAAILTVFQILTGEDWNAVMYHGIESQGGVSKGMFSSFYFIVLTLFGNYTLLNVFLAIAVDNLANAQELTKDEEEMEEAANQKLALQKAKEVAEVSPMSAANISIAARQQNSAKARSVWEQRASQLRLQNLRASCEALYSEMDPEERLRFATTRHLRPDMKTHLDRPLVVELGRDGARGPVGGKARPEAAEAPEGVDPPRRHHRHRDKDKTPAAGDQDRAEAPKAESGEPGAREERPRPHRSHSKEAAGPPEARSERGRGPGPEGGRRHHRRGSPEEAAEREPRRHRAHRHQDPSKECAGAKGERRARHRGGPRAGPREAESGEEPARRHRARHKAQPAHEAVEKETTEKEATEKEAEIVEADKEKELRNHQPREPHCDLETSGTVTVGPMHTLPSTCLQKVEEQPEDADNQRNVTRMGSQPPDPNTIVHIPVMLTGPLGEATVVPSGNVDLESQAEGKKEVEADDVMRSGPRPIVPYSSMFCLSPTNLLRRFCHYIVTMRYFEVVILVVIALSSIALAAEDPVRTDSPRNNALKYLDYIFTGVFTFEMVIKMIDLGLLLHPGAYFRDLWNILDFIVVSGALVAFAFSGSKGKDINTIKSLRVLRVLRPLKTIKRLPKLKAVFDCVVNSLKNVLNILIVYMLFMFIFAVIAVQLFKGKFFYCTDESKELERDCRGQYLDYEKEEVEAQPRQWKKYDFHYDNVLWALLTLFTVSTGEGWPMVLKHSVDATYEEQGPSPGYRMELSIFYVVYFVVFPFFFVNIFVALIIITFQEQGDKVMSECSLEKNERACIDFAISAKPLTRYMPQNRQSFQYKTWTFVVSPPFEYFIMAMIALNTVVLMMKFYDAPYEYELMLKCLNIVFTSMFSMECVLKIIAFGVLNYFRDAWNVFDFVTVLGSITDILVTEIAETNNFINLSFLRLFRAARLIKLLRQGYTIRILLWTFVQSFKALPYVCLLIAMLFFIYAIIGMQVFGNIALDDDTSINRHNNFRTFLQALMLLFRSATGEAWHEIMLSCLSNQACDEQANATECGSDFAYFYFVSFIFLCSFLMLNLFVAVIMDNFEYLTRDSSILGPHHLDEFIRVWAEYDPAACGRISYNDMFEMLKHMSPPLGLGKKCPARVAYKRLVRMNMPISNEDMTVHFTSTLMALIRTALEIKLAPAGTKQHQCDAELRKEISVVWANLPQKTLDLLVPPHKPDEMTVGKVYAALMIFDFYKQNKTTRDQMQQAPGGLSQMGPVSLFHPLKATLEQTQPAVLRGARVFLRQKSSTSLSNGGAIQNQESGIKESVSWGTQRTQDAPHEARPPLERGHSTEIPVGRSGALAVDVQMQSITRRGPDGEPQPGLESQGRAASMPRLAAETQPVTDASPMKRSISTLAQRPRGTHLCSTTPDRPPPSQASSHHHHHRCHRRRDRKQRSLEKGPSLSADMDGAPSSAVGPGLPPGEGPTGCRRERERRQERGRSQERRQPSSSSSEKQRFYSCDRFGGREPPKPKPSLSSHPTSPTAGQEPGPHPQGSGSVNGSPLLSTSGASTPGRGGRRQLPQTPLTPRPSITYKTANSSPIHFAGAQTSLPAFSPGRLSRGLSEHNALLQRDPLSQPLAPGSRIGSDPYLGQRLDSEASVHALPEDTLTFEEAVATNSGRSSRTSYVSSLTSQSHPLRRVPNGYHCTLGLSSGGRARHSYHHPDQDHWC
Assay [2] is described as follows: Selectivity ratio between the L-type to N-type calcium influx. In kind it is functional.
A short description of assay [3]: In vitro inhibition against L-type calcium influx in mouse pituitary tumor derived cells (AtT-20). Type of assay: functional. Particulars: AtT20.
The target in assay [4] is T1, Voltage-dependent N-type calcium channel subunit alpha-1B. The assay is described as follows: In vitro inhibition of N-type calcium channel current in IMR-32 cells at 10 uM. In kind it is functional.
Target sequence in this assay (Q00975 whole entry, looked up): as the sequence (Q00975 whole entry) above
For assay [5], the system named is Rattus norvegicus. The assay is described as follows: In vivo analgesic efficacy in the rat formalin induced pain model at 3 nmol/rat intrathecal dose. Type of assay: functional. The essentials:
(§1)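 Rat formalin test. The read-out was paw flinching during the persistent nociceptive phase, expressed as % inhibition, n=3. Blood pressure and neurological behavior were also observed.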

Assay [6] concerns Rattus norvegicus. The assay is described as follows: In vivo analgesic efficacy in rat formalin induced pain model at 100 mg/kg peroral dose. In kind it is functional. The conditions noted are these: route oral. The procedure, abridged: as §1

As usually defined, the IC50 is the concentration needed to halve the response being measured. Turning to `COc1ccc(COC(=O)[C@H](COCC2CCCCC2)NC(=O)OC(C)(C)C)cc1`, the IC50 amounted to 1.2 µM in assay [1] and 8.4 µM in assay [3]. For the same molecule, the Selectivity ratio in assay [2] was 7.

By inhibition is commonly meant the relative decrease from the control value, in per cent. What is called Inhibition is the relative decrease from the control value, in per cent. As to `COc1ccc(CNC(=O)[C@H](COCC2CCCCC2)NC(=O)OC(C)(C)C)cc1`, the IC50 in assay [1] came to 0.95 µM; in assay [3] it was 3.8 µM. In addition, the inhibition in assay [4] was 38%. Also, the Selectivity ratio in assay [2] is 4. The molecule also showed an Inhibition with Rattus norvegicus [5] of 35%.

On to `COc1cccc(COC(=O)[C@H](CC(=O)OC2CCCC2)NC(=O)OC(C)(C)C)c1`, for which the half-inhibitory concentration (IC50) in assay [1] was 3.8 µM; in assay [3] it was 12 µM. In addition, the Selectivity ratio in assay [2] amounted to 3.2.

`COc1ccc(CNC(=O)[C@H](CCOC2CCCCC2)NC(=O)OC(C)(C)C)cc1`: the results for the IC50 in assay [1] and in assay [3] were 4 µM and 13 µM, respectively. For the same molecule, the Selectivity ratio in assay [2] amounted to 3.3.

As for `COc1ccccc1COC(=O)[C@H](CC(=O)OC1CCCC1)NC(=O)OC(C)(C)C`, the values for the IC50 in assay [1] and in assay [3] were 5.4 µM and 15 µM, respectively. Also, the Selectivity ratio in assay [2] came out at 2.8.

For the molecule `COc1ccc(COC(=O)[C@H](CC(=O)OC2CCC2)NC(=O)OC(C)(C)C)cc1`, the concentration for half-maximal inhibition (IC50) in assay [1] was found to be 15 µM; in assay [3] it was 28 µM. The Selectivity ratio in assay [2] amounted to 1.9.

Turning to `COc1ccc(COC(=O)[C@@H](CC(=O)OC2CCCC2)NC(=O)OC(C)(C)C)cc1`, the results for the half-inhibitory concentration (IC50) in assay [1] and in assay [3] were 2 µM and 2.9 µM, respectively. For the same molecule, the Selectivity ratio in assay [2] was 1.5.

For the molecule `COC(=O)C[C@H](NC(=O)OC(C)(C)C)C(=O)OCc1ccc(OC)cc1`, the half-inhibitory concentration (IC50) is 26 µM in assay [1] and 14 µM in assay [3]. For the same molecule, in assay [2], the Selectivity ratio is 0.5.

Turning to `COc1ccc(COC(=O)[C@H](CC(=O)OC2CCCC2)NC(=O)OC(C)(C)C)cc1`, the 50% inhibitory concentration (IC50) amounted to 3.4 µM in assay [1] and 15 µM in assay [3]. For the same molecule, the inhibition in assay [4] came to 34%. Moreover, the Selectivity ratio in assay [2] turned out to be 4.4. This molecule also came in with an Inhibition in the assay on Rattus norvegicus [5] of 31%.

Take `CC(C)(C)OC(=O)N[C@@H](CC(=O)OC1CCCC1)C(=O)OCc1ccc(Br)cc1`: the 50% inhibitory concentration (IC50) was determined as 3.4 µM in assay [1] and 5.3 µM in assay [3]. The Selectivity ratio in assay [2] stood at 1.6.

`CC(C)(C)OC(=O)N[C@@H](CC(=O)OC1CCCC1)C(=O)OCc1ccc(Cl)cc1`: the IC50 in assay [1] turned out to be 3.3 µM; in assay [3] it was 16 µM. Also, the Selectivity ratio in assay [2] turned out to be 4.8.

On to `COc1ccc(COC(=O)[C@H](CC(=O)OC2CCCCCC2)NC(=O)OC(C)(C)C)cc1`, for which the 50% inhibitory concentration (IC50) in assay [1] stood at 2.6 µM; in assay [3], 12 µM. Moreover, the Selectivity ratio in assay [2] is 4.6.

For `COc1ccc(CN(C)C(=O)[C@H](COCC2CCCCC2)NC(=O)OC(C)(C)C)cc1`, the values for the IC50 in assay [1] and in assay [3] were 1.8 µM and 1.4 µM, respectively. Further, the Selectivity ratio in assay [2] was 0.8.

Take `COc1ccc(COC(=O)[C@H](COC(=O)C2CCCCC2)NC(=O)OC(C)(C)C)cc1`: the IC50 in assay [1] was 1.6 µM; in assay [3] it was 10 µM. Further, the Selectivity ratio in assay [2] turned out to be 6.3.

What is called inhibition in vivo is how much of the control response was suppressed. A lower inhibition in vivo goes with a weak effect. Consider `COc1ccc(CNC(=O)[C@H](CSCC2CCCC2)NC(=O)OC(C)(C)C)cc1`, for which, in the assay with Rattus norvegicus [6], the inhibition in vivo at 100 mg/kg came out at 43%. In addition, the concentration for half-maximal inhibition (IC50) in assay [1] came out at 0.63 µM; in assay [3], 3.9 µM. Moreover, the inhibition in assay [4] was found to be 45%. Further, in assay [2], the Selectivity ratio was 6.2. Further, the Inhibition in the assay on Rattus norvegicus [5] was 47%.

Take `COc1ccc(CNC(=O)[C@H](CSCC2CCCCC2)NC(=O)OC(C)(C)C)cc1`: the IC50 in assay [1] was 0.61 µM; in assay [3] it was 1.7 µM. Also, the inhibition in assay [4] amounted to 66%. Besides, the Selectivity ratio in assay [2] came out at 2.8. The molecule also displayed an Inhibition in the assay with Rattus norvegicus [5] of 36%.

Take `COc1ccc(COC(=O)[C@H](CC(=O)OC2CCCCC2)NC(=O)OC(C)(C)C)cc1`: the IC50 worked out at 2.3 µM in assay [1] and 16 µM in assay [3]. Further, the Selectivity ratio in assay [2] is 7.
